# Publication PMC12814486 (Bioorganic & medicinal chemistry, 2025)
# Assays:
# mouse sEH = target: T1, mouse sEH (Mus musculus, UniProt P34914); test: sEH inhibition assay; assay type: biochemical
# T1 sequence (P34914 1-554): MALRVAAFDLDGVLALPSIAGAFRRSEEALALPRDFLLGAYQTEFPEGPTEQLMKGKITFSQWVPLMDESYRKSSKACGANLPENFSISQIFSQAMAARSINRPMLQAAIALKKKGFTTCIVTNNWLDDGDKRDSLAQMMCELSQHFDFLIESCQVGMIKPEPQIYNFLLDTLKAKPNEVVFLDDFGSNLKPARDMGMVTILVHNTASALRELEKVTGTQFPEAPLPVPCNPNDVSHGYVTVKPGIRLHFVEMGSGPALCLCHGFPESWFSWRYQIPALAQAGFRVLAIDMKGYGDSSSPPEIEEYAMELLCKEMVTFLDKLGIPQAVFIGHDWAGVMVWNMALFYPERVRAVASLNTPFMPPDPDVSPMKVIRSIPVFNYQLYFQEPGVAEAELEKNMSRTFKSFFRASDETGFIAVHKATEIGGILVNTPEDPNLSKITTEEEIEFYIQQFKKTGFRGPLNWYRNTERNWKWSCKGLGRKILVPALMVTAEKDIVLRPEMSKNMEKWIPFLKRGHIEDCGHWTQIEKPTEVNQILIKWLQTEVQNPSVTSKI
# [1] = Microsomal stability assay in liver microsomes; assay type: in vitro ADME; settings: mouse, pH 7.4
# Procedure, shortened: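 Test compound was taken from a 1 mM DMSO stock. It was preincubated 5 min at 37 °C with liver microsomes in 0.1 M phosphate buffer, pH 7.4. Reaction was started with an NADPH regenerating system (glucose-6-phosphate, NADPH, glucose-6-phosphate dehydrogenase, MgCl2) and quenched with methanol at 0, 10, 20, 30 and 60 min. Samples were centrifuged and read by LC-MS SIM as peak area ratio to internal standard. k = negative slope of ln ratio vs time; CLint = k/P (P = protein concentration). Duplicates or triplicates were averaged.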
# Nociceptin (NOP) = Nociceptin (NOP) (Homo sapiens, UniProt P41146); test: NIMH PDSP binding screen; settings: read-out: Inhibition (%) Nociceptin (NOP)
# 5-HT1A = target: T2, 5-HT1A (Homo sapiens, UniProt P08908); test: NIMH PDSP binding screen; settings: read-out: Inhibition (%) 5-HT1A
# T2 sequence (P08908 1-422): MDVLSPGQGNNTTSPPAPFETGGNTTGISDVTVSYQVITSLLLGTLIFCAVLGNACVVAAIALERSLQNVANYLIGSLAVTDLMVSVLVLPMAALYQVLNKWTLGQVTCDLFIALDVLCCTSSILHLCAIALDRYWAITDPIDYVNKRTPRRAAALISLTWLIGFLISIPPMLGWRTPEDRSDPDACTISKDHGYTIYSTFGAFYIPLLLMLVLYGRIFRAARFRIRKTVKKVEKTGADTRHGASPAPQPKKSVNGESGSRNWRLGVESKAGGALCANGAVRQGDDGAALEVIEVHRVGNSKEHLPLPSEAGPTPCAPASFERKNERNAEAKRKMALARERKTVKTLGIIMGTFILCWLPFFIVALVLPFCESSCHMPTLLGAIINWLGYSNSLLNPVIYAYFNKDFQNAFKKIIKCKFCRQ
# 5-HT1D = 5-HT1D (Homo sapiens, UniProt P28221); test: NIMH PDSP binding screen; settings: read-out: Inhibition (%) 5-HT1D
# 5-HT2C = target: T3, 5-HT2C (Homo sapiens, UniProt P28335); test: NIMH PDSP binding screen; settings: read-out: Inhibition (%) 5-HT2C
# T3 sequence (P28335 33-458): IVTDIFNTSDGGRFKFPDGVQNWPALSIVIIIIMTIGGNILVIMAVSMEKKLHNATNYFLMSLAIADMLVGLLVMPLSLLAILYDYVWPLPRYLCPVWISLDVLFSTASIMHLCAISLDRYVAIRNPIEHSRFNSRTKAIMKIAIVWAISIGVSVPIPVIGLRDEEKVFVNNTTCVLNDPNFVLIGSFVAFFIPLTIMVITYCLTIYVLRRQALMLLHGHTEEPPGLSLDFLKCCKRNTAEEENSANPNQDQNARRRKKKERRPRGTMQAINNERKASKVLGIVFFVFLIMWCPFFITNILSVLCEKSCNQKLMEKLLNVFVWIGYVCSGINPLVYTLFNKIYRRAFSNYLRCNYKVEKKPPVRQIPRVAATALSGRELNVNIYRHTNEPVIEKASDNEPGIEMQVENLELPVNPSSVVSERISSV
# 5-HT4 = 5-HT4 (Homo sapiens, UniProt Q13639); test: NIMH PDSP binding screen; settings: read-out: Inhibition (%) 5-HT4
# male Sprague-Dawley rats = test: Home cage wheel running; assay type: in vivo, rat; settings: 3 mg/kg intraperitoneal, vs vehicle, n = 8/group
# Nociceptin (NOP), sequence (P41146 whole entry): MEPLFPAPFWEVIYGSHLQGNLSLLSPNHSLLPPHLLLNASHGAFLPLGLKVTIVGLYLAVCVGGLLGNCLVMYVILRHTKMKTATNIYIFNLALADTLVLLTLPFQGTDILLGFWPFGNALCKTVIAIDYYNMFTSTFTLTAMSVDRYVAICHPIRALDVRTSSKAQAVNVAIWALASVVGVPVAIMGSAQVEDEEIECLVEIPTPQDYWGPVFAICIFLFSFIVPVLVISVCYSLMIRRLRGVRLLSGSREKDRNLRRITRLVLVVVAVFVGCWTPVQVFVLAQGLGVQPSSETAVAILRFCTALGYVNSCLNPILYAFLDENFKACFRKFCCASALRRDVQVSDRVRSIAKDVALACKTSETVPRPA
# 5-HT4, sequence (Q13639 whole entry, species assumed): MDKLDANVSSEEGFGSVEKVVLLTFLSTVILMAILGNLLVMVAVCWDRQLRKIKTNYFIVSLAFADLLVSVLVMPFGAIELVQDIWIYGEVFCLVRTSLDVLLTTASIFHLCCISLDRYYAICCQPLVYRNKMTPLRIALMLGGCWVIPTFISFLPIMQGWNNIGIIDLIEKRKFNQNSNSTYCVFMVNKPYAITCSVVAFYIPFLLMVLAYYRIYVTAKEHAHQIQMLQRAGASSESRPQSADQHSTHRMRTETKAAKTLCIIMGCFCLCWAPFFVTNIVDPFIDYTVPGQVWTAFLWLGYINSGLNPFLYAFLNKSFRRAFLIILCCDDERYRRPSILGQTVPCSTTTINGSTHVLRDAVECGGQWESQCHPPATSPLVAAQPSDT
# 5-HT1D, sequence (P28221 whole entry, species assumed): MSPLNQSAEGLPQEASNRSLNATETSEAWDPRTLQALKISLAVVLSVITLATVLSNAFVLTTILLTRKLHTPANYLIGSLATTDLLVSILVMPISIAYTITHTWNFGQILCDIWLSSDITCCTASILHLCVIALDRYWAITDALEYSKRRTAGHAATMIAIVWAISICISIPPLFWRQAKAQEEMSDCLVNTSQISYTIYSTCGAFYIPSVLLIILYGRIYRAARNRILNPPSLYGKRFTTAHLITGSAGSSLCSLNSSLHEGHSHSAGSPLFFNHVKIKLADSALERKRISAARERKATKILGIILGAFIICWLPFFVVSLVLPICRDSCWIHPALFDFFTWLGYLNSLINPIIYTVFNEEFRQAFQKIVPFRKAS
smiles,measurement,setting,value
"O=C(Nc1ccc(-c2cnc3ccccc3n2)cc1)C1CCN(S(=O)(=O)c2ccccc2Cl)CC1 [Compound 4m, 1-((2-chlorophenyl)sulfonyl)-N-(4-(quinoxalin-2-yl)phenyl)piperidine-4-carboxamide]",IC50,mouse sEH,0.0391 µM
same,half-life at 1 µM,[1],32 min
same,microsomal CLint at 1 µM,[1],42.8 µL/min/mg
same,inhibition at 10 µM,Nociceptin (NOP),-5.22 ± 3.98%
same,inhibition at 10 µM,5-HT1A,-18 ± 14.6%
same,inhibition at 10 µM,5-HT1D,-8.07 ± 3.46%
same,inhibition at 10 µM,5-HT2C,-18.2 ± 3.45%
same,inhibition at 10 µM,5-HT4,29.6 ± 23.2%
same,wheel revolutions in the 15 min after drug injection,male Sprague-Dawley rats,significantly lower
